Compounds with a hit are over-represented: about 3.7% of the library has one in this group of screens.
OX1R antag-1 = antagonists of human orexin 1 receptor (OX1R); Orexin/Hypocretin receptor type 1 (Homo sapiens), O43613; OX1R-expressing cells, FRET antagonist read-out; inhibition, % at 6.6 µM; 1.8% of 330,000 active; AID 485270, 2010; in the data active = inhibition mostly above about 38%, no sharp cut-off; inactive = mostly below about 40%
PGE2 EP2 inh = human EP2 receptor antagonists, primary screen, TR-FRET cAMP, C6 glioma cells. C6 glioma cells expressing human EP2; cells stimulated with saturating PGE2. inhibition, % at 25 µM. 0.52% of 260,000 active;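 active = percent inhibition above 40 after rounding to a whole number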;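 also: rat C6 glioma host cells with rolipram phosphodiesterase inhibitor present; the protocol text gives 20 µM as final concentration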
Target sequence (P43116 whole entry, looked up): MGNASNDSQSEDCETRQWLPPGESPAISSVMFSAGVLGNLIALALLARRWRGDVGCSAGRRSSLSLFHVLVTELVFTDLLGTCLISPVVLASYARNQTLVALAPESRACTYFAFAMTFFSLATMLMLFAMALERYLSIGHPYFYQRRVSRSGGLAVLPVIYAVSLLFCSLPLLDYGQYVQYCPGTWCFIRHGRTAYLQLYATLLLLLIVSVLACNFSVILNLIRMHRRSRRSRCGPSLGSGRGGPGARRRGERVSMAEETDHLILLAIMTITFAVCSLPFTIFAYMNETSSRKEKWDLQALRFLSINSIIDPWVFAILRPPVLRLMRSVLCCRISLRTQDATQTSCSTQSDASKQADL
GPR7 antagonist = GPR7 receptor antagonists, primary screen, cell-based, fluorescence, single concentration. GPR7-expressing cells, fluorescence antagonist assay. inhibition, % at 4.4 µM. 1.1% of 290,000 active. AID 1861, 2009; in the data active = inhibition above about 16%, passing the limit was not always enough;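 also: cells stimulated with the agonist NPW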
Target sequence (P48145 whole entry, looked up): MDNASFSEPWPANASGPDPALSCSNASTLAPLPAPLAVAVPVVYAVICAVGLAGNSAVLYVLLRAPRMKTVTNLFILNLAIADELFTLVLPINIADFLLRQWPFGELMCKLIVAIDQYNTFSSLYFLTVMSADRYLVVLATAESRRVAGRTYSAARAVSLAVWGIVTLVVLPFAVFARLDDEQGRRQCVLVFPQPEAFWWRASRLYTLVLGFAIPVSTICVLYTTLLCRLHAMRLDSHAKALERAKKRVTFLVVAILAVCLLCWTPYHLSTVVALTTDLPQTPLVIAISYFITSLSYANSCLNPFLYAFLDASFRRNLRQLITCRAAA
CHO parental Ca = ATP-evoked calcium signal inhibitors, parental CHO, primary screen, counter-screen for OX1R antagonist project, cell-based, fluorescence, Fluo-8 calcium dye | parental CHO-K1, ATP-induced calcium, Fluo-8 fluorescence | inhibition, % at 5.6 µM | 0.63% of 330,000 active;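 active = inhibition above that plate's mean sample inhibition plus 3 SD, cut at about 26% in these data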
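Test system: untransfected parental CHO cell line. Compound: one dose, 5.6 µM nominal. Detection: intracellular calcium via Fluo-8 no-wash fluorescent dye. Measure: % inhibition. Benchmarks: ATP-challenged DMSO wells low, unchallenged DMSO wells high.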
EP2 mod = EP2 receptor modulators, cAMP readout, primary screen, cell-based, HTRF cAMP, PGE2 stimulation | EP2-expressing cells, cAMP HTRF FRET, PGE2 co-stimulation | induction, % at 25 µM | 0.83% of 260,000 active;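 active = compounds whose cAMP rise, as percent of the full-agonist control response, exceeds 60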;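 also: rat C6 glioma line stably carrying human EP2 under a CMV promoter; the protocol text gives 20 µM as final concentration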
OX1R antag-2 = OX1R (HCRTR1) antagonists, primary screen, fluorescence, CHO/OX1R cells, Fluo-8 calcium, orexin A; Orexin/Hypocretin receptor type 1 (Homo sapiens), O43613; Fluo-8 calcium fluorescence; inhibition, % at 5 µM; 0.43% of 330,000 active; AID 434989, 2010;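 active = inhibition above its plate's threshold, mean inhibition of all tested compounds on the plate plus 3 SD, cut at about 37% in these data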
Large screens that a line does not name were inactive.

CCn1nnnc1NC(=O)c1ccc2ccccc2c1	none
O=C(Nc1ccccc1)N1N=CCC1c1ccccc1 (stereo unspecified)	none (no result: OX1R antag-1, CHO parental Ca, OX1R antag-2)
Cc1cc(C)c(OCC(=O)Nc2ccc3c(c2)OCO3)cc1C	CHO parental Ca 44.3
Clc1cccc(CSc2nnc(-c3ccccn3)n2Cc2ccco2)c1	GPR7 antagonist 21
COc1ccc(/C=C2\SC(=N)N(c3nccs3)C2=O)cc1OC	OX1R antag-1 72.6, CHO parental Ca 26.4
Cc1ccc(C(=O)NCC(=O)OCCCn2c(=O)[nH]c3ccccc32)cc1	none (no result: PGE2 EP2 inh, GPR7 antagonist, EP2 mod)
CCCOc1cc(N(CC)CC)ccc1/C=C(/C#N)c1nc2ccc(C)cc2[nH]1	CHO parental Ca 75.4, OX1R antag-2 117.7
CCCCCC(=O)Nc1cc(N(C)C)nc2ccccc12	PGE2 EP2 inh 39.8 (no result: EP2 mod)
Cc1ccc(-c2nnn(CC(=O)N(c3ccccc3F)C(C(=O)NC3CCCC3)c3ccco3)n2)o1 (stereo unspecified)	OX1R antag-1 45
NC(=O)C1CCN(C(=O)Cn2nc3c4ccccc4ncn3c2=O)CC1	none (no result: OX1R antag-1, GPR7 antagonist, CHO parental Ca, OX1R antag-2)
Nc1ccc(C(=O)OCCCc2nc3cc4ccccc4cc3[nH]2)cc1	OX1R antag-1 41
O=[N+]([O-])c1ccc(-c2ccc(S(=O)(=O)NCCN3CCCC3)cc2)cc1	OX1R antag-1 59.1
CCN(CC)c1ccc(/C=C(/C#N)c2nc3ccc(C)cc3[nH]2)c(OC(C)C)c1	GPR7 antagonist 38.1, CHO parental Ca 68.3, OX1R antag-2 115.5
Cc1ccc(S(=O)(=O)NCC(=O)N(CC(=O)NCC2CCCO2)c2ccc(Cl)cc2)cc1 (stereo unspecified)	none (no result: PGE2 EP2 inh, EP2 mod)
COc1ccc(C(C(=O)NC(C)(C)C)N(Cc2ccco2)C(=O)CCC(=O)Nc2ccccn2)cc1 (stereo unspecified)	none (no result: PGE2 EP2 inh, EP2 mod)
COC(=O)CSc1n[nH]c(CNc2cccc(C)c2)n1	none (no result: OX1R antag-1, GPR7 antagonist, CHO parental Ca, OX1R antag-2)
Fc1ccc2[nH]c3c(N4CCN(c5ccccc5)CC4)ncnc3c2c1	OX1R antag-1 118, PGE2 EP2 inh 88, CHO parental Ca 59, OX1R antag-2 68
Clc1nc(Nc2ccc(N3CCOCC3)cc2)c2ccccc2n1	OX1R antag-1 70
COc1cc(-c2oc3cc(O)cc(O)c3c(=O)c2O[C@@H]2O[C@H](COC3O[C@@H](C)[C@H](O)[C@@H](O)[C@H]3O)[C@@H](O)[C@H](O)[C@H]2O)ccc1O (stereo partly specified)	none (no result: PGE2 EP2 inh, GPR7 antagonist, EP2 mod)
COc1cccc(NC(=O)C(=O)NCc2ccncc2)c1	none
COc1ccc(CNc2ccc3cn[nH]c3c2)c(OC)c1OC	OX1R antag-1 37
O=C(CNC(=O)c1ccco1)OCC(=O)c1ccc2ccccc2c1	none
COC(=O)Cn1cc(C(=O)OC)c2ccccc21	GPR7 antagonist 20.6
Cc1ccc(S(=O)(=O)N2[C@@H](c3ccccc3)C(C(=O)O)=CC[C@H]2c2ccc(Cl)c(Cl)c2)cc1	OX1R antag-1 55.4 (no result: PGE2 EP2 inh, GPR7 antagonist, EP2 mod)
Cc1ncc(CO)c2c1Oc1nc(-c3ccccc3)nc(SCC(=O)N(C)c3ccccc3)c1C2	none (no result: PGE2 EP2 inh, EP2 mod)
CCN(Cc1nc2cc(Cl)ccc2c(=O)[nH]1)C(=O)c1nn(C)c(=O)c2ccccc12	OX1R antag-1 38.5 (no result: PGE2 EP2 inh, GPR7 antagonist, EP2 mod)
COc1ccc2cc(Br)ccc2c1CC(=O)NC(C)(C)C	CHO parental Ca 54
Cc1cccn2c(=O)c3cc(C(=O)NCC4CCCO4)c(=N)n(CCc4ccccc4)c3nc12 (stereo unspecified)	OX1R antag-1 51 (no result: PGE2 EP2 inh, EP2 mod)
CC(Sc1nc(-c2ccccc2)cc(=O)[nH]1)C(=O)O (stereo unspecified)	none
CCOC(=O)c1c(-c2ccccc2)csc1NC(=O)CSc1nc(N)cc(N)n1	none
CCN(CC(O)CON=C1c2ccccc2-c2ccccc21)S(=O)(=O)c1ccc(C)cc1 (stereo unspecified)	OX1R antag-1 73
N#Cc1ccc(C2=CC(=O)C[C@H](c3ccc4c(c3)OCO4)C2)cc1	none (no result: PGE2 EP2 inh, GPR7 antagonist, EP2 mod)
CCCC1c2ccc(C)n2CCN1C(=O)Nc1ccccc1Cl (stereo unspecified)	none
COc1ccc(CNS(=O)(=O)c2cccc(S(=O)(=O)N3CCOCC3)c2)cc1	none
COc1ccc(NC(=O)c2cc(-c3cc(C)cc(C)c3O)n[nH]2)cc1Cl	OX1R antag-1 79
CCc1cccc(NC(=O)C2CCN(S(=O)(=O)c3ccc4c(c3)CC(C)N4C(C)=O)CC2)c1 (stereo unspecified)	none (no result: PGE2 EP2 inh, EP2 mod)
CNC(=O)COC(=O)c1ccc2c(c1)S(=O)(=O)c1ccccc1C2=O	OX1R antag-1 74 (no result: PGE2 EP2 inh, EP2 mod)
Cc1cc(C)n(Cc2ccc(Cl)cc2Cl)c(=O)c1S(=O)(=O)c1ccccc1	EP2 mod 62
N#CCc1nc(CSc2nc3ccccc3s2)cs1	GPR7 antagonist 16.2
COc1cc2cc(CN(CCCO)C(=O)c3cccs3)c(=O)[nH]c2cc1OC	none (no result: OX1R antag-1, GPR7 antagonist, CHO parental Ca, OX1R antag-2)
C/C(CC(=O)Nc1ccccn1)=N\NC(=O)c1ccc([N+](=O)[O-])cc1Cl	none (no result: PGE2 EP2 inh, EP2 mod)
S=C(c1nc2ccccc2[nH]1)N1CCOCC1	none
CCOC(=O)[C@H]1[C@H]2COc3cc(OC)ccc3[C@@H]2N2C(=O)N(c3cccc(Cl)c3)C(=O)[C@@]12C	none (no result: PGE2 EP2 inh, EP2 mod)
CCOC(=O)N1CCN(C(=O)C2CC(c3cc(OC)ccc3OC)=NO2)CC1 (stereo unspecified)	none
CC(C)Oc1ccc(C(CC(=O)O)c2ccc(F)cc2)cc1 (stereo unspecified)	none
Cc1ccccc1-n1c2nc(=O)n(C)c(=O)c-2cc2ccccc21	OX1R antag-1 65
COC(=O)C1CCCN1C(=O)c1cccs1 (stereo unspecified)	none
Cc1cc(/C=C2\SC(=S)NC2=O)c(C)n1-c1ccc(O)cc1	none
C=CCNC(=O)NC(=O)c1csc([N+](=O)[O-])c1	OX1R antag-1 46
O=C(Nc1ccc(C2=NCCN2)cc1)c1ccc(C(=O)Nc2ccc(C3=NCCN3)cc2)c([N+](=O)[O-])c1	OX1R antag-1 38
COC(=O)Cc1ccc(NC(=S)N2CCN(c3ccc(OC)cc3)CC2)cc1	none
Cc1cc(C(=O)CSc2nnc(-c3cccs3)n2Cc2ccccc2)c(C)n1C	none
c1csc(-c2nc3ccccn3c2NCc2ccc3c(c2)OCO3)c1	none (no result: OX1R antag-1, GPR7 antagonist, CHO parental Ca, OX1R antag-2)
CCN(CC)S(=O)(=O)c1ccc(C(=O)Nc2nnc(C(C)C)s2)cc1	none
O=C(NCC(c1ccco1)N1CCCCC1)c1ccc([N+](=O)[O-])s1 (stereo unspecified)	OX1R antag-1 56 (no result: PGE2 EP2 inh, GPR7 antagonist, EP2 mod)
O=C(CSc1cccs1)Nc1ccc2ccccc2c1	OX1R antag-1 40.6
O=C(O)CSc1cc(C(=O)c2ccccc2O)cn2c(=O)c3c(-c4ccccc4)csc3nc12	EP2 mod 61.3
Cc1ccc(-c2noc(CN(C(=O)Cc3ccccc3)C(C)C)n2)cc1	OX1R antag-1 52.2
COC(=O)COc1ccc(S(=O)(=O)Nc2ccccc2C(=O)OC)cc1	none
CCOC(=O)c1cc(C)sc1NC(=S)Nc1ccccc1	EP2 mod 64.6
Cc1ccc2nc(C3CCN(CC(=O)Nc4ccc5c(c4)OCCO5)CC3)[nH]c2c1	none
CCOC(=O)c1ccc(NC(=S)NCCc2ccccc2)cc1	CHO parental Ca 59.8
COC(=O)Nc1nc2ccc(SC(C)C)cc2[nH]1	none (no result: PGE2 EP2 inh, GPR7 antagonist, EP2 mod)
CCOc1ccc(C(CCc2ccccc2)NC(=O)c2ccccc2F)cc1OCC (stereo unspecified)	none
Cc1ccccc1-c1cc2c(nn1)-c1ccccc1C2=O	OX1R antag-1 72
